24 molecules from ChEMBL document CHEMBL4732185, “Synthesis, biological evaluation and structure-activity relationship of novel dichloroacetophenones targeting pyruvate dehydrogenase kinases with potent anticancer activity” (Eur J Med Chem, 2021) can be followed below.

Activity calls are given as the source filed them. No cut-off for these calls is given here.

Assay [1] has as its system A549. Briefly: Antiproliferative activity against human A549 cells assessed as growth inhibition at 10 uM after 72 hrs by MTT assay relative to control. Format: functional. The following applies: read-out: GI. An outline of the steps:
(§1)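 Single-concentration MTT screen on MCF-7 and A549 cells grown in DMEM + 10% FBS. Cells at 3000–6000/well, cultured overnight, then given compound in buffer with 1% DMSO for 72 h. MTT (0.5 mg/mL) added for 4 h, formazan dissolved in DMSO, A570 read. Percent inhibition reported as the average ± S.D. of three independent measurements.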
For orientation: Tetrazolium dyes change colour on reduction, which living cells bring about.

Assay [2] deals with MCF7. Briefly: Antiproliferative activity against human MCF7 cells assessed as growth inhibition at 10 uM after 72 hrs by MTT assay relative to control. Type of assay: functional. As to conditions: read-out: GI. An outline of the steps: as §1
Assay [3] relates to A549. Briefly: Antiproliferative activity against human A549 cells assessed as growth inhibition at 1 uM after 72 hrs by MTT assay relative to control. The following applies: for inhibition of growth at 1 µM: read-out: GI. Format: functional. An outline of the steps: as §1
In assay [4] the test system is MCF7. Kind of assay: Antiproliferative activity against human MCF7 cells assessed as growth inhibition at 1 uM after 72 hrs by MTT assay relative to control. Format: functional. As to conditions: for inhibition of growth at 1 µM: read-out: GI. A digest of the protocol: as §1
The species entered for the next assay is Homo sapiens. Briefly: Inhibition of PDK (unknown origin) using RYHGHSMSDP as substrate at 1 uM after 30 mins by Kinase-Glo luminescent assay.

Turning to `COc1ccc(Nc2ccc(C(=O)C(Cl)Cl)cc2[N+](=O)[O-])cc1`, the inhibition of growth at 10 µM in the assay with A549 [1] was 97.7%; in the assay with MCF7 [2] it was 95.9%. Moreover, the inhibition of growth at 1 µM was determined as 45% in the assay on A549 [3] and 29.2% in the assay on MCF7 [4]. The same molecule returned an inhibition in the assay filed under Homo sapiens of 55.7%.
Regarding `O=C(c1ccc(-n2cncn2)c([N+](=O)[O-])c1)C(Cl)Cl`, the results for the inhibition of growth at 10 µM with A549 [1] and with MCF7 [2] were 58.9% and 11.9%, respectively. Besides, the “growth inhibition (GI)” value with A549 [3] and in the assay with MCF7 [4] was “inactive” throughout. In the assay filed under Homo sapiens, this molecule returned an inhibition of 17.4%.
Turning to `O=C(c1ccc(Nc2ccc(F)cc2)c([N+](=O)[O-])c1)C(Cl)Cl`, the inhibition of growth at 10 µM was 98.9% with A549 [1] and 97.8% in the assay on MCF7 [2]. Further, the inhibition of growth at 1 µM came out at 23.2% in the assay with A549 [3] and 17.9% in the assay on MCF7 [4]. The same molecule had an inhibition in the assay listed under Homo sapiens of 50.1%.
In the case of `Cc1ccc(-c2ccc(C(=O)C(Cl)Cl)cc2[N+](=O)[O-])cc1`, the values for the inhibition of growth at 10 µM in the assay with A549 [1] and in the assay with MCF7 [2] were 96% and 89.1%, respectively. The results for the inhibition of growth at 1 µM in the assay with A549 [3] and in the assay on MCF7 [4] were 13.8% and 26.4%, respectively. This molecule had an inhibition in the assay filed under Homo sapiens of 5.9%.
Turning to `O=C(c1ccc(-c2ccc(F)cc2)c([N+](=O)[O-])c1)C(Cl)Cl`, the inhibition of growth at 10 µM came out at 95.3% in the assay on A549 [1] and 91.6% in the assay on MCF7 [2]. Further, the inhibition of growth at 1 µM was 44.7% in the assay on A549 [3] and 30.8% in the assay on MCF7 [4]. In the assay listed under Homo sapiens, this molecule returned an inhibition of 12.1%.
For the molecule `COc1cccc2c1C(=O)c1c(O)c3c(c(O)c1C2=O)C[C@@](O)(C(=O)CO)C[C@@H]3O[C@H]1C[C@H](N)[C@H](O)[C@H](C)O1` [DOXORUBICIN], the inhibition of growth at 10 µM was 98.5% with A549 [1] and 97.5% in the assay on MCF7 [2]. The inhibition of growth at 1 µM in the assay on A549 [3] worked out at 81.2%; in the assay on MCF7 [4] it was 59.8%.
For the molecule `O=C(c1ccc(N2CCCC2)c([N+](=O)[O-])c1)C(Cl)Cl`, the figures for the inhibition of growth at 10 µM in the assay on A549 [1] and in the assay with MCF7 [2] were 97.3% and 94.6%, respectively. Further, the values for the inhibition of growth at 1 µM in the assay with A549 [3] and in the assay on MCF7 [4] were 30.6% and 23%, respectively. Besides, the inhibition in the assay listed under Homo sapiens was determined as 32.4%.
Take `Cc1ccc(Nc2ccc(C(=O)C(Cl)Cl)cc2[N+](=O)[O-])cc1`: the results for the inhibition of growth at 10 µM in the assay on A549 [1] and in the assay with MCF7 [2] were 97.3% and 88.9%, respectively. Besides, the inhibition of growth at 1 µM with A549 [3] turned out to be 48.1%; in the assay on MCF7 [4], 12.1%. The molecule further came in with an inhibition in the assay filed under Homo sapiens of 64.4%.
Turning to `O=C(c1ccc(N2CCOCC2)c([N+](=O)[O-])c1)C(Cl)Cl`, the inhibition of growth at 10 µM in the assay on A549 [1] is 95.6%; with MCF7 [2] it was 90.4%. Further, the inhibition of growth at 1 µM is 10.1% in the assay on A549 [3] and 18.9% in the assay on MCF7 [4]. The same molecule showed an inhibition in the assay filed under Homo sapiens of 36.9%.
Consider `O=C(c1ccc(-c2ccc(OC(F)(F)F)cc2)c([N+](=O)[O-])c1)C(Cl)Cl`, for which the inhibition of growth at 10 µM in the assay with A549 [1] stood at 93.6%; in the assay on MCF7 [2] it was 97.8%. The inhibition of growth at 1 µM in the assay with A549 [3] came out at 36.3%; with MCF7 [4], 24.7%. The molecule further gave an inhibition in the assay filed under Homo sapiens of 21.4%.
In the case of `CC(C)c1ccc(Oc2ccc(C(=O)C(Cl)Cl)cc2[N+](=O)[O-])cc1`, the results for the inhibition of growth at 10 µM with A549 [1] and in the assay with MCF7 [2] were 90.7% and 85.7%, respectively. Moreover, the inhibition of growth at 1 µM is 12.5% in the assay on A549 [3] and 28.7% with MCF7 [4]. In the assay listed under Homo sapiens, the inhibition turned out to be 39.4%.
With `O=C(c1ccc(N2CCNCC2)c([N+](=O)[O-])c1)C(Cl)Cl`, the inhibition of growth at 10 µM in the assay with A549 [1] was 93.1%; in the assay with MCF7 [2], 57%. The inhibition of growth at 1 µM with A549 [3] was determined as 22.6%. The “growth inhibition (GI)” value in the assay on MCF7 [4] was “inactive”. The inhibition in the assay filed under Homo sapiens worked out at 48.6%.
Turning to `CCOc1ccc(Nc2ccc(C(=O)C(Cl)Cl)cc2[N+](=O)[O-])cc1`, the values for the inhibition of growth at 10 µM in the assay on A549 [1] and in the assay on MCF7 [2] were 97.4% and 93.8%, respectively. In addition, the inhibition of growth at 1 µM in the assay with A549 [3] was determined as 52.9%; in the assay on MCF7 [4] it was 18.8%. Besides, the inhibition in the assay listed under Homo sapiens stood at 68.7%.
Turning to `O=C(c1ccc(-n2ccnc2[N+](=O)[O-])c([N+](=O)[O-])c1)C(Cl)Cl`, the inhibition of growth at 10 µM in the assay on A549 [1] was determined as 80.9%; with MCF7 [2], 21.4%. The “growth inhibition (GI)” value in the assay on A549 [3] and in the assay with MCF7 [4] was “inactive” in each case. For the same molecule, in the assay listed under Homo sapiens, the inhibition was 8.1%.
Consider `O=C(c1ccc(C2CC2)c([N+](=O)[O-])c1)C(Cl)Cl`, for which the inhibition of growth at 10 µM in the assay with A549 [1] came out at 95.9%; with MCF7 [2], 87.8%. Besides, the inhibition of growth at 1 µM with A549 [3] stood at 40.1%; in the assay on MCF7 [4], 31.3%. The same molecule yielded an inhibition in the assay filed under Homo sapiens of 17.3%.
Take `O=C(c1ccc(-c2ccsc2)c([N+](=O)[O-])c1)C(Cl)Cl`: the inhibition of growth at 10 µM in the assay on A549 [1] was determined as 94.4%; in the assay with MCF7 [2], 43.5%. For the same molecule, the inhibition of growth at 1 µM came out at 14.4% in the assay with A549 [3] and 7.5% with MCF7 [4]. In the assay filed under Homo sapiens, the inhibition was 26.5%.
For `O=C(c1ccc(-n2ccnc2)c([N+](=O)[O-])c1)C(Cl)Cl` the same measures were 96.6%, 90.5%, 30.5%, 24.2% and 20.5%.
As to `CC(C)c1ccc(Sc2ccc(C(=O)C(Cl)Cl)cc2[N+](=O)[O-])cc1`, the results for the inhibition of growth at 10 µM with A549 [1] and with MCF7 [2] were 76.3% and 79.8%, respectively. Also, the inhibition of growth at 1 µM in the assay with A549 [3] was 12.9%; with MCF7 [4] it was 18.9%. For the same molecule, the inhibition in the assay filed under Homo sapiens is 19.5%.
Consider `COc1ccc(Nc2ccc(C(=O)C(Cl)Cl)cc2[N+](=O)[O-])cc1OC`, for which the inhibition of growth at 10 µM in the assay with A549 [1] turned out to be 96.6%; with MCF7 [2], 90.5%. In addition, the inhibition of growth at 1 µM with A549 [3] is 40.5%; in the assay on MCF7 [4] it was 24.2%. Besides, the inhibition in the assay listed under Homo sapiens was determined as 66.4%.
Turning to `CN(C)c1ccc(Nc2ccc(C(=O)C(Cl)Cl)cc2[N+](=O)[O-])cc1`, the inhibition of growth at 10 µM was determined as 98.6% with A549 [1] and 93.2% in the assay on MCF7 [2]. The inhibition of growth at 1 µM with A549 [3] came to 75%; in the assay on MCF7 [4] it was 31.6%. This molecule yielded an inhibition in the assay listed under Homo sapiens of 88.2%.
Turning to `O=C(c1ccc(-c2ccccc2)c([N+](=O)[O-])c1)C(Cl)Cl`, the inhibition of growth at 10 µM in the assay on A549 [1] was 92.6%; with MCF7 [2], 56.2%. The inhibition of growth at 1 µM in the assay with A549 [3] turned out to be 8.9%; in the assay on MCF7 [4], 15.8%. This molecule also yielded an inhibition in the assay filed under Homo sapiens of 25.6%.
`O=C(c1ccc(N2CCCCC2)c([N+](=O)[O-])c1)C(Cl)Cl`: the values for the inhibition of growth at 10 µM in the assay on A549 [1] and in the assay with MCF7 [2] were 97.1% and 95.8%, respectively. Further, the inhibition of growth at 1 µM with A549 [3] came out at 38.9%; with MCF7 [4], 22.4%. Besides, in the assay filed under Homo sapiens, the inhibition amounted to 40.2%.
Turning to `O=C(c1ccc(NC2CC2)c([N+](=O)[O-])c1)C(Cl)Cl`, the inhibition of growth at 10 µM in the assay on A549 [1] was 95.7%; in the assay with MCF7 [2], 96%. In addition, the inhibition of growth at 1 µM in the assay on A549 [3] worked out at 21.6%; with MCF7 [4] it was 25.7%. The molecule further yielded an inhibition in the assay filed under Homo sapiens of 17.5%.
On to `O=C(c1ccc(Nc2ccccc2)c([N+](=O)[O-])c1)C(Cl)Cl`, for which the inhibition of growth at 10 µM in the assay with A549 [1] was determined as 97.4%; in the assay with MCF7 [2] it was 97.1%. The inhibition of growth at 1 µM is 46.1% in the assay on A549 [3] and 26.3% in the assay on MCF7 [4]. The same molecule gave an inhibition in the assay listed under Homo sapiens of 60.7%.

Broadly, the inhibition is the change of the read-out against control, counted positive when it falls.
